What all share (format): functional
In one assay the test system is Phytophthora infestans. As to the kind of experiment: Antifungal activity against Phytophthora infestans assessed as growth inhibition at 50 ug/mL measured after 2 days post dose. The note with it: for inhibition of growth at 50 µg/mL: 48 h, read-out: GI. Put shortly: (§1)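 Compound stock at 500 μg/mL in DMF, diluted with sterile water in the dish and mixed into potato dextrose agar before setting. A 4 mm diameter fungal plug is placed on the plate and cultured at 24-26 °C. Colony diameter is measured after 2 days.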

The test system of another assay is Rhizoctonia solani. Put plainly: Antifungal activity against Rhizoctonia solani assessed as growth inhibition at 50 ug/mL measured after 2 days post dose. The note with it: for inhibition of growth at 50 µg/mL: 48 h, read-out: GI.
Assay [1] concerns Botryosphaeria berengeriana. As to the kind of experiment: Antifungal activity against Botryosphaeria berengeriana assessed as growth inhibition at 50 ug/mL measured after 2 days post dose. The note with it: for inhibition of growth at 50 µg/mL: 48 h, read-out: GI.
In the next assay the test system is Alternaria solani. Put plainly: Antifungal activity against Alternaria solani assessed as growth inhibition at 50 ug/mL measured after 2 days post dose. As to conditions: 48 h, read-out: GI.
For the next assay, the system named is Fusarium graminearum. As to the kind of experiment: Antifungal activity against Fusarium graminearum assessed as growth inhibition at 50 ug/mL measured after 2 days post dose. The note with it: for inhibition of growth at 50 µg/mL: 48 h, read-out: GI. Put shortly:
as §1

A further assay concerns Ceratobasidium cereale. As to the kind of experiment: Antifungal activity against Ceratobasidium cereale assessed as growth inhibition at 50 ug/mL measured after 2 days post dose. As to conditions: for inhibition of growth at 50 µg/mL: 48 h, read-out: GI.
A further assay relates to Ustilaginoidea virens. As to the kind of experiment: Antifungal activity against Villosiclava virens assessed as growth inhibition at 50 ug/mL measured after 2 days post dose. The note with it: for inhibition of growth at 50 µg/mL: 48 h, read-out: GI.
Another assay relates to Cytospora mali. As to the kind of experiment: Antifungal activity against Valsa mali assessed as growth inhibition at 50 ug/mL measured after 2 days post dose. The note with it: for inhibition of growth at 50 µg/mL: 48 h, read-out: GI.
In the next assay the test system is Mycosphaerella arachidis. As to the kind of experiment: Antifungal activity against Mycosphaerella arachidis assessed as growth inhibition at 50 ug/mL measured after 2 days post dose. As to conditions: for inhibition of growth at 50 µg/mL: 48 h, read-out: GI.
In the next assay the test system is Puccinia triticina. As to the kind of experiment: Antifungal activity against Puccinia triticina inoculated on 500 ug/mL compound pre-treated wheat plants with 3 to 5 leaves assessed as growth inhibition. Put shortly:
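Healthy wheat plants at the 3-5 leaf stage were sprayed with compound (500 μg/mL) and then inoculated with spores. Inhibition percentage was calculated against the corresponding spore stack.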

The subject of the next assay is Fusarium oxysporum. As to the kind of experiment: Antifungal activity against Fusarium oxysporum assessed as growth inhibition at 50 ug/mL measured after 2 days post dose. The note with it: 48 h, read-out: GI.
For assay [2], the system named is Colletotrichum gloeosporioides. Put plainly: Antifungal activity against Glomerella cingulata assessed as growth inhibition at 50 ug/mL measured after 2 days post dose. The note with it: for inhibition of growth at 50 µg/mL: 48 h, read-out: GI.
The test system of another assay is Tobacco mosaic virus. As to the kind of experiment: Induction of systemic acquired resistance against Tobacco mosaic virus (TMV) in tobacco plants exposed to 500 ug/mL compound through leaf spray followed by 7 days culture under green house conditions assessed as inhibition of viral growth in leaves infected with Tobacco mosaic virus (TMV) measured 72 hr post viral infection by half-leaf juice rubbing method. More on the design: scale not given: the % may be the effect or the level left. Put shortly:
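Tobacco plants received compound by leaf spray or by soil irrigation, with double-distilled water as CK. Newly grown leaves were then rub-inoculated with TMV (5.88×10-2 μg/mL), and plants were kept at 25 °C for 72 h. Lesions on inoculated leaves were counted. Inhibition = (CK−A)/CK×100 from mean lesion numbers versus control.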

A further assay concerns Fusarium fujikuroi. As to the kind of experiment: Antifungal activity against Fusarium fujikuroi assessed as growth inhibition at 50 ug/mL measured after 2 days post dose. The note with it: for inhibition of growth at 50 µg/mL: 48 h, read-out: GI.
The subject of assay [3] is Fusarium oxysporum f. sp. vasinfectum. Put plainly: Antifungal activity against Fusarium oxysporum f. sp. vasinfectum assessed as growth inhibition at 50 ug/mL measured after 2 days post dose. The note with it: for inhibition of growth at 50 µg/mL: 48 h, read-out: GI.
For a further assay, the system named is Alternaria mali. As to the kind of experiment: Antifungal activity against Alternaria mali assessed as growth inhibition at 50 ug/mL measured after 2 days post dose. The note with it: for inhibition of growth at 50 µg/mL: 48 h, read-out: GI.
Another assay concerns Sclerotinia sclerotiorum. As to the kind of experiment: Antifungal activity against Sclerotinia sclerotiorum assessed as growth inhibition at 50 ug/mL measured after 2 days post dose. As to conditions: 48 h, read-out: GI.
For the next assay, the system named is Botrytis cinerea. As to the kind of experiment: Antifungal activity against Botryotinia fuckeliana assessed as growth inhibition at 50 ug/mL measured after 2 days post dose. The note with it: for inhibition of growth at 50 µg/mL: 48 h, read-out: GI.

Each structure is given as a SMILES string. The source made the active and inactive calls. No cut-off for these calls is given here.

Turning to `CCCc1c(-c2nnc(-c3snnc3C)o2)cnn1-c1ccc(Cl)cc1`, in the assay on Phytophthora infestans, the “growth inhibition (GI)” value is “inactive”. In addition, the inhibition of growth at 50 µg/mL with Rhizoctonia solani stood at 0%; in [1] it was 44.4%; in the assay with Alternaria solani, 17.6%; with Fusarium graminearum, 48.3%; in the assay with Ceratobasidium cereale, 31%; in the assay on Ustilaginoidea virens, 0%. The inhibition of growth at 50 µg/mL with Cytospora mali turned out to be 19.4%; with Mycosphaerella arachidis it was 41.2%; with Fusarium oxysporum it was 0%; in assay [2], 0%; with Fusarium fujikuroi, 31%; in assay [3] it was 0%. Besides, the inhibition of growth at 50 µg/mL with Alternaria mali stood at 27.6%; in the assay with Sclerotinia sclerotiorum it was 23.5%; in the assay on Botrytis cinerea, 31%. Also, the “growth inhibition (GI)” value with Puccinia triticina stood at 0%. The Activity in the assay on Tobacco mosaic virus was 0%.

For `Cc1ccc(-c2nnc(-c3snnc3C)o2)c(Cl)n1`, the inhibition of growth at 50 µg/mL in the assay on Phytophthora infestans came to 30%; in the assay on Rhizoctonia solani, 22.2%; in [1] it was 38.9%; with Alternaria solani, 0%; in the assay with Fusarium graminearum it was 31%; in the assay with Ceratobasidium cereale, 13.8%. For the same compound, the inhibition of growth at 50 µg/mL in the assay on Ustilaginoidea virens amounted to 17.6%; in the assay with Cytospora mali it was 22.2%; with Mycosphaerella arachidis, 23.5%; with Fusarium oxysporum, 0%; in assay [2], 0%; in the assay on Fusarium fujikuroi, 17.2%. Moreover, the inhibition of growth at 50 µg/mL in [3] was 0%; in the assay on Alternaria mali, 24.1%; with Sclerotinia sclerotiorum it was 0%; with Botrytis cinerea, 17.2%. Further, the “growth inhibition (GI)” value in the assay on Puccinia triticina came to 17%. In the assay on Tobacco mosaic virus, the Activity came out at 30%.

In the case of `Cc1ccc(-c2nnc(-c3snnc3C)o2)cc1`, the inhibition of growth at 50 µg/mL in the assay on Phytophthora infestans turned out to be 0%; in the assay with Rhizoctonia solani, 67.9%; with Alternaria solani, 18.4%; in the assay with Fusarium oxysporum, 0%; in the assay with Sclerotinia sclerotiorum, 56%; with Botrytis cinerea, 2.1%. Also, the “growth inhibition (GI)” value (in [1]; in the assay on Fusarium graminearum; with Ceratobasidium cereale; in the assay on Ustilaginoidea virens; in the assay on Cytospora mali; in the assay on Mycosphaerella arachidis) was “inactive” in each case. Moreover, the “growth inhibition (GI)” value (in assay [2]; with Fusarium fujikuroi; in [3]; in the assay on Alternaria mali) was “inactive” throughout. The “growth inhibition (GI)” value in the assay on Puccinia triticina is on record as 11%. Besides, in the assay with Tobacco mosaic virus, the Activity turned out to be 0%.

For the compound `Cc1nnsc1-c1nnc(-c2snnc2C)o1`, the “growth inhibition (GI)” value with Phytophthora infestans was “inactive”. Further, the inhibition of growth at 50 µg/mL came to 0% with Rhizoctonia solani; 38.1% in assay [1]; 44.7% with Alternaria solani; 31.6% in the assay on Fusarium graminearum; 0% in the assay with Ceratobasidium cereale; 0% in the assay on Ustilaginoidea virens. Besides, the inhibition of growth at 50 µg/mL with Cytospora mali was 0%; with Mycosphaerella arachidis, 13.6%; in the assay with Fusarium oxysporum, 31.3%; in assay [2], 13.8%; with Fusarium fujikuroi it was 21.1%; in assay [3], 0%. The inhibition of growth at 50 µg/mL in the assay with Alternaria mali was 0%; in the assay with Sclerotinia sclerotiorum, 32.1%; with Botrytis cinerea, 0%. In addition, in the assay on Puccinia triticina, the “growth inhibition (GI)” value stood at 28%. In addition, the Activity in the assay with Tobacco mosaic virus turned out to be 0%.

In the case of `Cc1cccc(-c2nnc(-c3snnc3C)o2)c1`, the inhibition of growth at 50 µg/mL in the assay on Phytophthora infestans came to 17.1%; with Rhizoctonia solani, 0%; in assay [1] it was 47.2%; in the assay on Alternaria solani, 0%; in the assay with Fusarium graminearum, 24.1%; in the assay on Ceratobasidium cereale, 37.9%. For the same compound, the inhibition of growth at 50 µg/mL in the assay on Ustilaginoidea virens came to 0%; in the assay with Cytospora mali it was 47.2%; in the assay with Mycosphaerella arachidis, 23.5%; with Fusarium oxysporum it was 0%; in [2], 0%; with Fusarium fujikuroi, 24.1%. In addition, the inhibition of growth at 50 µg/mL turned out to be 0% in [3], 41.4% in the assay with Alternaria mali, 23.5% with Sclerotinia sclerotiorum and 37.9% in the assay with Botrytis cinerea. In addition, the “growth inhibition (GI)” value in the assay on Puccinia triticina is recorded as 98%. Further, the outcome in the assay on Tobacco mosaic virus was inactive.

For `CCc1cc(-c2nnc(-c3snnc3C)o2)nn1C`, the inhibition of growth at 50 µg/mL was determined as 17.1% in the assay with Phytophthora infestans; 16.7% in assay [1]; 17.9% in the assay with Alternaria solani; 27.8% in the assay with Fusarium graminearum; 33.3% with Mycosphaerella arachidis; 26.5% with Fusarium oxysporum. The inhibition of growth at 50 µg/mL amounted to 42.1% in [2] and 0% in the assay with Sclerotinia sclerotiorum. For the same compound, the “growth inhibition (GI)” value (with Rhizoctonia solani; in the assay on Ceratobasidium cereale; with Ustilaginoidea virens; in the assay on Cytospora mali; in the assay with Fusarium fujikuroi; in assay [3]) was “inactive” each time. In addition, the “growth inhibition (GI)” value in the assay with Alternaria mali and in the assay with Botrytis cinerea was “inactive” in each case. Also, the “growth inhibition (GI)” value with Puccinia triticina is 20%. Further, in the assay on Tobacco mosaic virus, the Activity is given as 20%.

Consider `Cc1nnsc1-c1nnc(/C=C/c2ccccc2)o1`, for which the inhibition of growth at 50 µg/mL amounted to 20% with Phytophthora infestans; 0% in the assay with Rhizoctonia solani; 46% in [1]; 31.6% with Alternaria solani; 36.8% in the assay on Fusarium graminearum; 0% in the assay with Ceratobasidium cereale. In addition, the inhibition of growth at 50 µg/mL in the assay with Ustilaginoidea virens worked out at 0%; with Cytospora mali, 20.3%; with Mycosphaerella arachidis, 27.3%; in the assay with Fusarium oxysporum, 36.3%; in assay [2] it was 13.8%; in the assay with Fusarium fujikuroi it was 21.1%. Besides, the inhibition of growth at 50 µg/mL in [3] is 23.7%; in the assay on Alternaria mali it was 0%; in the assay on Sclerotinia sclerotiorum, 0%; with Botrytis cinerea it was 0%. In the assay on Puccinia triticina, the “growth inhibition (GI)” value is 20%. Also, in the assay with Tobacco mosaic virus, the Activity amounted to 0%.

Values taken from ChEMBL document CHEMBL3046238, “Synthesis and biological activity evaluation of 1,2,3-thiadiazole derivatives as potential elicitors with highly systemic acquired resistance” (2009).
